In test [1] the test system is BaF3. The test is described as follows: Antiproliferative activity against murine BaF3 cells expressing NPM/ALK L256T mutant by [3H]thymidine uptake assay. Format: functional, cell-based. The conditions noted are these: Mus musculus. The method, boiled down: (§1)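 IL-3-independent BaF3 clones stably transfected (electroporation, G418 selection) with human NPM/ALK, WT or L256T; RPMI 1640 + 10% FBS, 37 °C, 5% CO2. Seeded 10^4/well, exposed to inhibitor (0-4 µM range in figure) or vehicle for 8-48 h; 3[H]-thymidine uptake.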

Test [2] has as its system BaF3. The experiment in a line: Antiproliferative activity against murine BaF3 cells expressing wild type NPM/ALK by [3H]thymidine uptake assay. Format: functional, cell-based. Particulars: Mus musculus. Summed up: as §1
Test [3] has as its target T1, NPM/ALK (Nucleophosmin/ALK tyrosine kinase receptor) (Homo sapiens, UniProt Q9UM73). The test is described as follows: Inhibition of wild type NPM/ALK autophosphorylation activity in BaF3 cells by antiphosphotyrosine immunoblotting assay. The test is classed as cell-based.
The target in test [4] is T2, NPM/ALK (Nucleophosmin/ALK tyrosine kinase receptor) (Homo sapiens, UniProt P06748+Q9UM73, L256T). The experiment in a line: Inhibition of NPM/ALK L256T mutant autophosphorylation activity in BaF3 cells by antiphosphotyrosine immunoblotting assay. Format: cell-based. Background: A western blot detects proteins with antibodies after separation by electrophoresis.
T2 sequence (P06748 whole entry, stated change not applied): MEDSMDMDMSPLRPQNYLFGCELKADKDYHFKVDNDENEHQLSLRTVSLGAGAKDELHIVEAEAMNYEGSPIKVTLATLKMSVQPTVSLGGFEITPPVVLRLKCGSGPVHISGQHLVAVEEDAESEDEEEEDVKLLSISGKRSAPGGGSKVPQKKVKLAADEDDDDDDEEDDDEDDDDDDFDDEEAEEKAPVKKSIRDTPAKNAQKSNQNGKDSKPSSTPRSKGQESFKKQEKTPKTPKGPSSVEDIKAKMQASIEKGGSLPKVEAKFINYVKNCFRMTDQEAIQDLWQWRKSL
T2 sequence (Q9UM73 19-1620 L256T limits assumed, stated change not applied): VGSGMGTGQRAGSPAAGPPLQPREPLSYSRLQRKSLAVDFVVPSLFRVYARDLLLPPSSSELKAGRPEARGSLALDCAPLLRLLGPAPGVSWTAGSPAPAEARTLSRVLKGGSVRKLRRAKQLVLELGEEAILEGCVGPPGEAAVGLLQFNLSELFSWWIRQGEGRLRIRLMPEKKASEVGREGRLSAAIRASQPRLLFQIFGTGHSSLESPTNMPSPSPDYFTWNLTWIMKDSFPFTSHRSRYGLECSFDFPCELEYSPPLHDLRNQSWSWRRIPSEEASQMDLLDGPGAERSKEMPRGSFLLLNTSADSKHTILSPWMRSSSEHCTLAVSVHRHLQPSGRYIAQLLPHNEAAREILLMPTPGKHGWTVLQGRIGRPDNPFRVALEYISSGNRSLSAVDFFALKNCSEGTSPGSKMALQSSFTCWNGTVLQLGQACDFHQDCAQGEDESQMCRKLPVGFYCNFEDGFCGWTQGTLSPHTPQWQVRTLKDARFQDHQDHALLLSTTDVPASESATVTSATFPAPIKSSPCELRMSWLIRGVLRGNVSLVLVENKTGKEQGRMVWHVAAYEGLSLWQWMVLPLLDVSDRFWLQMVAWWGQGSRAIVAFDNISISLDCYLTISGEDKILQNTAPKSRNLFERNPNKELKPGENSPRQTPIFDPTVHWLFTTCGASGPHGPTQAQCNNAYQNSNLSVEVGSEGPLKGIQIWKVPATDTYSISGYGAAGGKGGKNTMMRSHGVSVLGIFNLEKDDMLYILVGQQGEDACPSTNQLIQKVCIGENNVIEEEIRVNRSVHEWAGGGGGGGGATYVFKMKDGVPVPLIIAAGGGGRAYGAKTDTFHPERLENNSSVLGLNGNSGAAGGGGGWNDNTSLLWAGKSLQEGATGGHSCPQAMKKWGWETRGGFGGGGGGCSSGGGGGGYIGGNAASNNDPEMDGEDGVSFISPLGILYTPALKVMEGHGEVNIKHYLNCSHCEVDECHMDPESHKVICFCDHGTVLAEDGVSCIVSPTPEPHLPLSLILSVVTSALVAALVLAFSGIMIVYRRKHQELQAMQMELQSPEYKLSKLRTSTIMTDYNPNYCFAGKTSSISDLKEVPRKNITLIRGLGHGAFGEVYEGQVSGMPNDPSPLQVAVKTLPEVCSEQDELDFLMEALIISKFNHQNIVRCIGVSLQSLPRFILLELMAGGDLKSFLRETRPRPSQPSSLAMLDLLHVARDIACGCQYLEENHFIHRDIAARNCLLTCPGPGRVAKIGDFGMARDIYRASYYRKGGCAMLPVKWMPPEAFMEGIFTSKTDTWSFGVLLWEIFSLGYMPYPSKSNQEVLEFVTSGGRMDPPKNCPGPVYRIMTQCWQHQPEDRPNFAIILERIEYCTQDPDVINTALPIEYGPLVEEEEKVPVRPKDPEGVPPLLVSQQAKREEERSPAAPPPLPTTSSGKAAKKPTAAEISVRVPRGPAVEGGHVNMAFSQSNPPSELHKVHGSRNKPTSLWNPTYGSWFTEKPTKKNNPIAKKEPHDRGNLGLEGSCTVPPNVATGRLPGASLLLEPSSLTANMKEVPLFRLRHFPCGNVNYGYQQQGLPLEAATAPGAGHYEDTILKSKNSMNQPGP
Test [5] has as its target T2, NPM/ALK (Nucleophosmin/ALK tyrosine kinase receptor). The test is described as follows: Inhibition of NPM/ALK L256T mutant kinase activity in BaF3 cells by radioenzymatic assay. The test is classed as cell-based.
Test [6] deals with T1, NPM/ALK (Nucleophosmin/ALK tyrosine kinase receptor). The test is described as follows: Inhibition of wild type NPM/ALK kinase activity in BaF3 cells by radioenzymatic assay. Format: cell-based.
Test [7] has as its system BaF3. The test is described as follows: Induction of cell death of murine BaF3 cells expressing NPM/ALK L256T mutant by trypan blue exclusion assay. The test is classed as functional, cell-based. Particulars: Mus musculus.

Calls of active or inactive are those of the source. No cut-off for these calls is given here. Some results are limits rather than exact numbers.

By IC50 is commonly meant the concentration at which inhibition is half-maximal. Lower therefore signals inhibition by little substance.

T1 sequence (Q9UM73 whole entry): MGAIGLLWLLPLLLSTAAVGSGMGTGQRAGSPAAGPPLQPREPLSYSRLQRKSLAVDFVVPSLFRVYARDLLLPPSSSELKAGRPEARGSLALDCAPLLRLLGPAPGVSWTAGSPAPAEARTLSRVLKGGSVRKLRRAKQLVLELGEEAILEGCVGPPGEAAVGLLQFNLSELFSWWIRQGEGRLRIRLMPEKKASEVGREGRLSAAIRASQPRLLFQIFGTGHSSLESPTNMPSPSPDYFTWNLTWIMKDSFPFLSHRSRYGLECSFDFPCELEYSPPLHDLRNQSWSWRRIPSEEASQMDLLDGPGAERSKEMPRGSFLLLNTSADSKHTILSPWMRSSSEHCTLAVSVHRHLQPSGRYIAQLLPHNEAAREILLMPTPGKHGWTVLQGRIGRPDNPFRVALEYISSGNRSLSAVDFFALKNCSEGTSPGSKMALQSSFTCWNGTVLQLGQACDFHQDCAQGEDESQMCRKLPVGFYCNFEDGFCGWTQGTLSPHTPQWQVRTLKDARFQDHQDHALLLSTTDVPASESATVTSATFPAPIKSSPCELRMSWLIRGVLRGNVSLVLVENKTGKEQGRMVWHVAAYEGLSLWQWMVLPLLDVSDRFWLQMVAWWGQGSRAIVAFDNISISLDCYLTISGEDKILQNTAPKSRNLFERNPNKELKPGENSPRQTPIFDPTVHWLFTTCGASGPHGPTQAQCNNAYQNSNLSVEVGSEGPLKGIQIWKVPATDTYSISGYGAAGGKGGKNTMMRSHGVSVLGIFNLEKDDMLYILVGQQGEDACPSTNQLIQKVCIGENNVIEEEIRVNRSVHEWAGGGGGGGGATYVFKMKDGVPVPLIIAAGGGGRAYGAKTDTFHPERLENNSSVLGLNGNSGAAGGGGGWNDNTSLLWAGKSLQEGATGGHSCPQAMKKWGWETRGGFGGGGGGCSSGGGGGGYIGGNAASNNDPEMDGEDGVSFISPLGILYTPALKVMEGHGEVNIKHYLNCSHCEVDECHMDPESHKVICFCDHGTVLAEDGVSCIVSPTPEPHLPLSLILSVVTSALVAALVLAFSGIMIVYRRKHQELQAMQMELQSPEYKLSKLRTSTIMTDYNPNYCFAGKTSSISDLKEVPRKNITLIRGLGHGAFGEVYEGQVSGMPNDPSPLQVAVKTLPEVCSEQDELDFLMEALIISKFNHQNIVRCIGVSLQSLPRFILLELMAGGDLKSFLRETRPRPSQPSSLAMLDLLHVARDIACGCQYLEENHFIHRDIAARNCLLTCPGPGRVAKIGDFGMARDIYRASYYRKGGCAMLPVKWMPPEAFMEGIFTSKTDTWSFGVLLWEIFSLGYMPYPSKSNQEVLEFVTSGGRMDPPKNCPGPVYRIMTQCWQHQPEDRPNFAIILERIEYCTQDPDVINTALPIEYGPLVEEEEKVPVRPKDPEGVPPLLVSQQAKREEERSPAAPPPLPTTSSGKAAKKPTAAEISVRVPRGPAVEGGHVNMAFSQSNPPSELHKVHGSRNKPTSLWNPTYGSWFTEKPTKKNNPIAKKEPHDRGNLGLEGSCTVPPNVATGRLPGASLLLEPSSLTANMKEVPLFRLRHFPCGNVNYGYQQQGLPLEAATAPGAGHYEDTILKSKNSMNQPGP
T1 sequence (P06748 whole entry, further chain): as the sequence (P06748 whole entry, stated change not applied) above

As to `Cc1ccc(NC(=O)c2ccc(CN3CCN(C)CC3)cc2)cc1Nc1nccc(-c2cccnc2)n1` [IMATINIB], the IC50 is 9.1 µM with BaF3 [1] and 7.1 µM with BaF3 [2].
On to `COc1cc(Nc2c(C#N)cnc3cc(OCCCN4CCN(C)CC4)c(OC)cc23)c(Cl)cc1Cl` [BOSUTINIB], for which the IC50 in test [3] was greater than 20 µM; in test [4], 0.2 µM; in test [5], 0.15 µM; in the test with BaF3 [1], 0.2 µM; in the test on BaF3 [2], 1 µM; in test [6] it was greater than 10 µM. Moreover, the result in the test on BaF3 [7] was Active.
Turning to `CSc1cccc(Nc2ncc3cc(-c4c(Cl)cccc4Cl)c(=O)n(C)c3n2)c1`, the figures for the IC50 with BaF3 [1] and in the test with BaF3 [2] were 1.8 µM and 2 µM, respectively. Moreover, the result in the test on BaF3 [7] was Active.

These data come from ChEMBL document CHEMBL1137261, “Structural insights into the ATP binding pocket of the anaplastic lymphoma kinase by site-directed mutagenesis, inhibitor binding analysis, and homology modeling” (J Med Chem, 2006).
